In ChEMBL document CHEMBL1124560, “New 2-substituted indoloquinone mitomycin analogues” (J Med Chem, 1989):
Converted amounts (≈) assume the structure as drawn.

Columns and labels:
Homo sapiens = species on record: Homo sapiens; experiment: Antitumor activity against moser human colon carcinoma cell line; type: functional
Summary of the method: (§1)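 Crystal violet staining of cultured tumour cells. The stain was solubilized in 0.1 M AcOH-EtOH (1:1 v/v) and optical density read at 590 nm. IC50 came from linear regression of the absorbance data. Compounds were in DMSO vehicle; mitomycin C was in DMSO/saline. Indoloquinone values are the mean of two experiments per cell line.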

HCT-116 [1] = experiment: Antitumor activity against HCT116 human colon carcinoma cell line; type: functional, cell-based; summary of the method: as §1
A549 [2] = experiment: Antitumor activity against A549 human lung carcinoma cell line; type: functional, cell-based; summary of the method: as §1
[3] = Antitumor activity against SW1271 human lung carcinoma cell line; type: functional, cell-based; summary of the method: as §1
B16 = experiment: Antitumor activity against B16-BN murine melanoma cell line; type: functional, cell-based; conditions: Mus musculus; summary of the method: as §1
B16-F10 = experiment: Antitumor activity against B16-F10 murine melanoma cell line; type: functional, cell-based; conditions: Mus musculus; summary of the method: as §1
P388 [4] = experiment: Maximum effect against P388 murine leukemia in mice at a dose of 25.6 mg/kg; type: functional, Mus musculus
P388 [5] = experiment: Maximum effect on P388 murine leukemia in mice at a dose of 32.0 mg/kg; type: functional, Mus musculus
Summary of the method: (§2)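 P388 leukemia, 10^6 ascites cells implanted in CDF1 female mice; single dose on day 1, six mice per dose, 10 saline controls, concurrent mitomycin C control group per experiment. Max effect = % T/C (median survival time treated/control × 100) at optimal dose.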

P388 [6] = experiment: Minimum effective dose of compound against P388 murine leukemia in mice; type: functional; conditions: Mus musculus, read-out: MED
Summary of the method: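 P388 ascites leukemia (10^6 cells) in CDF1 female mice, dosed once on day 1, six mice per dose, saline controls (10). Minimal effective dose defined as dose giving % T/C = 125, from median survival times.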

P388 [7] = experiment: Maximum effect on P388 murine leukemia in mice at a dose of 12.8 mg/kg; type: functional, Mus musculus; summary of the method: as §2
[8] = Antitumor activity against SW900 human lung carcinoma cell line; type: functional, cell-based; summary of the method: as §1
P388 [9] = experiment: Maximum effect on P388 murine leukemia in mice at a dose of 6.4 mg/kg; type: functional, Mus musculus
P388 [10] = experiment: Maximum effect on P388 murine leukemia in mice at a dose of 25.6 mg/kg
HCT-116 [11] = experiment: Antitumor activity against HCT116 human colon carcinoma cell line experiment 2; type: functional, cell-based
Summary of the method: (§3)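 Cell growth in A549 and HCT-116 cultures was read by tetrazolium staining, with an IC50 reported for each of two separate experiments.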

A549 [12] = experiment: Antitumor activity against A549 human lung carcinoma cell line in experiment 2; type: functional, cell-based; summary of the method: as §3
A549 [13] = experiment: Antitumor activity against A549 human lung carcinoma cell line in experiment 1; type: functional, cell-based; summary of the method: as §3
HCT-116 [14] = experiment: Antitumor activity against HCT116 human colon carcinoma cell line experiment 1; type: functional, cell-based; summary of the method: as §3
P388 [15] = experiment: Maximum effect on P388 murine leukemia in mice at a dose of 51.2 mg/kg; type: functional, Mus musculus

| SMILES | IC50 (Homo sapiens) | IC50 (HCT-116 [1]) | IC50 (A549 [2]) | IC50 [3] | IC50 (B16) | IC50 (B16-F10) | IC50 [8] | IC50 (HCT-116 [11]) | IC50 (A549 [12]) | IC50 (A549 [13]) | IC50 (HCT-116 [14]) | T/C (P388 [4]) | T/C (P388 [5]) | minimal effective dose (P388 [6]) | T/C (P388 [7]) | T/C (P388 [9]) | T/C (P388 [10]) | T/C (P388 [15]) |
| --- | --- | --- | --- | --- | --- | --- | --- | --- | --- | --- | --- | --- | --- | --- | --- | --- | --- | --- |
| CNC(=O)OCc1c2c(n(C)c1COC(=O)NC)C(O)=C(C)C(=N)C2=O | 3.1 µg/mL (≈ 8.51 µM) | 3.7 µg/mL (≈ 10.2 µM) | 1.6 µg/mL (≈ 4.39 µM) | 7.9 µg/mL (≈ 21.7 µM) | 9.5 µg/mL (≈ 26.1 µM) | 13.3 µg/mL (≈ 36.5 µM) | – | – | – | – | – | 120% | – | – | – | – | – | – |
| CNC(=O)OCc1c2c(n(C)c1COC(=O)NC)C(=O)C(C)=C(N1CC1)C2=O | 0.13 µg/mL (≈ 0.333 µM) | 0.17 µg/mL (≈ 0.435 µM) | 0.03 µg/mL (≈ 0.0768 µM) | 2.7 µg/mL (≈ 6.92 µM) | 1.6 µg/mL (≈ 4.1 µM) | 0.66 µg/mL (≈ 1.69 µM) | – | – | – | – | – | – | 145% | 14.5 mg/kg | – | – | – | – |
| CNC(=O)OCc1c2c(n(C)c1COC(C)=O)C(=O)C(C)=C(N1CC1)C2=O | 0.035 µg/mL (≈ 0.0932 µM) | 0.065 µg/mL (≈ 0.173 µM) | < 0.02 µg/mL | 0.73 µg/mL (≈ 1.94 µM) | 0.27 µg/mL (≈ 0.719 µM) | 0.39 µg/mL (≈ 1.04 µM) | – | – | – | – | – | – | – | – | 114% | – | – | – |
| CNC(=O)OCc1c2c(n(C)c1COC(=O)NC)C(=O)C(C)=C(OC)C2=O | < 0.03 µg/mL | < 0.03 µg/mL | – | 0.14 µg/mL (≈ 0.369 µM) | – | < 0.03 µg/mL | < 0.03 µg/mL | – | – | – | – | – | – | – | – | 100% | – | – |
| CNC(=O)OCc1c2c(n(C)c1COC(C)=O)C(O)=C(C)C(=N)C2=O | 12.8 µg/mL (≈ 36.6 µM) | > 31 µg/mL | > 3.1 µg/mL | > 31 µg/mL | 14 µg/mL (≈ 40.1 µM) | > 31 µg/mL | – | – | – | – | – | – | – | – | – | – | 105% | – |

Continued, in another order:

| IC50 (Homo sapiens) | IC50 (HCT-116 [1]) | IC50 (A549 [2]) | IC50 [3] | IC50 (B16) | IC50 (B16-F10) | IC50 [8] | IC50 (HCT-116 [11]) | IC50 (A549 [12]) | IC50 (A549 [13]) | IC50 (HCT-116 [14]) | SMILES | T/C (P388 [4]) | T/C (P388 [5]) | minimal effective dose (P388 [6]) | T/C (P388 [7]) | T/C (P388 [9]) | T/C (P388 [10]) | T/C (P388 [15]) |
| --- | --- | --- | --- | --- | --- | --- | --- | --- | --- | --- | --- | --- | --- | --- | --- | --- | --- | --- |
| – | – | – | – | – | – | – | 0.06 µg/mL (≈ 0.159 µM) | 0.065 µg/mL (≈ 0.172 µM) | 0.075 µg/mL (≈ 0.198 µM) | 0.06 µg/mL (≈ 0.159 µM) | CNC(=O)OCc1c2c(n(C)c1C(C)OC(C)=O)C(=O)C(C)=C(OC)C2=O (stereo unspecified) | – | – | – | – | – | – | – |
| 0.09 µg/mL (≈ 0.247 µM) | 0.065 µg/mL (≈ 0.178 µM) | – | 0.47 µg/mL (≈ 1.29 µM) | – | 0.2 µg/mL (≈ 0.549 µM) | 0.04 µg/mL (≈ 0.11 µM) | – | – | – | – | CNC(=O)OCc1c2c(n(C)c1COC(C)=O)C(=O)C(C)=C(OC)C2=O | – | – | – | – | – | – | 105% |
| 2.8 µg/mL (≈ 8.37 µM) | 1.1 µg/mL (≈ 3.29 µM) | 0.47 µg/mL (≈ 1.41 µM) | 8.1 µg/mL (≈ 24.2 µM) | 3.6 µg/mL (≈ 10.8 µM) | 1.5 µg/mL (≈ 4.49 µM) | 0.24 µg/mL (≈ 0.718 µM) | 0.01 µg/mL (≈ 0.0299 µM) | 0.08 µg/mL (≈ 0.239 µM) | 0.015 µg/mL (≈ 0.0449 µM) | 0.015 µg/mL (≈ 0.0449 µM) | CO[C@@]12[C@H](COC(N)=O)C3=C(C(=O)C(C)=C(N)C3=O)N1C[C@@H]1N[C@@H]12 [MITOMYCIN] | – | – | – | – | – | – | – |
